Reference: ChEMBL document CHEMBL1255410, “Activity of the investigational fluoroquinolone finafloxacin against ciprofloxacin-sensitive and -resistant Acinetobacter baumannii isolates” (2010)
In brackets after ≈: the same amount, converted by molar mass.

Legend:
[1] = tested on: Acinetobacter baumannii; experiment: Antimicrobial activity against Acinetobacter baumannii isolate 4 at pH 7.2; format: functional
Summary of the method: (§1)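 Agar dilution MIC on Mueller-Hinton agar. For the acidic condition, HCl was added to bring the agar to pH 5.8 before pouring the antibiotic plates, and the pH was checked after the agar set. The standard condition was pH 7.2. Both drugs' plates were made the same day from fresh medium, and MICs were read at the same time.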

[2] = tested on: Acinetobacter baumannii; experiment: Antimicrobial activity against Acinetobacter baumannii isolate 8 at pH 7.2; format: functional
Summary of the method: (§2)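 Agar dilution MIC on Mueller-Hinton agar under standard conditions (pH 7.2). Antibiotic-containing plates were made the same day from freshly prepared medium. Agar pH was checked after solidifying. Both fluoroquinolones were tested simultaneously against A. baumannii isolates with characterized gyrA/parC genes. MICs are in μg/ml.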

[3] = tested on: Acinetobacter baumannii; experiment: Antimicrobial activity against Acinetobacter baumannii isolate 13 at pH 7.2; format: functional
Summary of the method: (§3)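 MIC by agar dilution on Mueller-Hinton agar under standard conditions (pH 7.2), against isolates with characterized gyrA/parC genes. Agar pH was checked after solidifying. Plates for both drugs were prepared the same day from freshly made media, and MICs were determined simultaneously with the pH 5.8 set.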

[4] = tested on: Acinetobacter baumannii; experiment: Antimicrobial activity against Acinetobacter baumannii isolate 20 harboring GyrA Ser83-Leu mutation at pH 7.2; format: functional; summary of the method: as §3
[5] = tested on: Acinetobacter baumannii; experiment: Antimicrobial activity against Acinetobacter baumannii isolate 23 harboring GyrA Glu87-Gly mutation at pH 7.2; format: functional; summary of the method: as §3
[6] = tested on: Acinetobacter baumannii; experiment: Antimicrobial activity against Acinetobacter baumannii isolate 24 harboring GyrA Ser83-Leu mutation at pH 7.2; format: functional; summary of the method: as §3
[7] = tested on: Acinetobacter baumannii; experiment: Antimicrobial activity against Acinetobacter baumannii isolate 25 harboring GyrA Ser83-Leu mutation at pH 7.2; format: functional; summary of the method: as §3
[8] = tested on: Acinetobacter baumannii; experiment: Antimicrobial activity against Acinetobacter baumannii isolate 30 harboring GyrA Ser83-Leu mutation at pH 7.2; format: functional; summary of the method: as §3
[9] = tested on: Acinetobacter baumannii; experiment: Antimicrobial activity against Acinetobacter baumannii isolate 33 harboring GyrA Ser83-Leu mutation at pH 7.2; format: functional; summary of the method: as §1
[10] = tested on: Acinetobacter baumannii; experiment: Antimicrobial activity against Acinetobacter baumannii isolate 39 harboring GyrA Ser83-Leu mutation at pH 7.2; format: functional; summary of the method: as §1
[11] = tested on: Acinetobacter baumannii; experiment: Antimicrobial activity against Acinetobacter baumannii isolate 40 harboring GyrA Ser83-Leu mutation at pH 7.2; format: functional; summary of the method: as §1
[12] = tested on: Acinetobacter baumannii; experiment: Antimicrobial activity against Acinetobacter baumannii isolate 52 harboring GyrA Ser83-Leu and ParC Ser80-Leu mutation at pH 7.2; format: functional; summary of the method: as §1
[13] = tested on: Acinetobacter baumannii; experiment: Antimicrobial activity against Acinetobacter baumannii isolate 53 harboring GyrA Ser83-Leu and ParC Ser80-Leu mutation at pH 7.2; format: functional; summary of the method: as §1
[14] = tested on: Acinetobacter baumannii; experiment: Antimicrobial activity against Acinetobacter baumannii isolate 54 harboring GyrA Ser83-Leu and ParC Ser80-Leu mutation at pH 7.2; format: functional; summary of the method: as §1
[15] = tested on: Acinetobacter baumannii; experiment: Antimicrobial activity against Acinetobacter baumannii isolate 55 harboring GyrA Ser83-Leu and ParC Ser80-Leu mutation at pH 7.2; format: functional; summary of the method: as §2
[16] = tested on: Acinetobacter baumannii; experiment: Antimicrobial activity against Acinetobacter baumannii isolate 59 harboring GyrA Ser83-Leu and ParC Glu84-Lys mutation at pH 7.2; format: functional; summary of the method: as §2
[17] = tested on: Acinetobacter baumannii; experiment: Antimicrobial activity against Acinetobacter baumannii isolate 60 harboring GyrA Ser83-Leu and ParC Ser80-Leu mutation at pH 7.2; format: functional; summary of the method: as §2
[18] = tested on: Acinetobacter baumannii; experiment: Antimicrobial activity against Acinetobacter baumannii isolate 61 harboring GyrA Ser83-Leu and ParC Ser80-Leu mutation at pH 7.2; format: functional; summary of the method: as §2
[19] = tested on: Acinetobacter baumannii; experiment: Antimicrobial activity against Acinetobacter baumannii isolate 63 harboring GyrA Ser83-Leu and ParC Glu84-Lys mutation at pH 7.2; format: functional; summary of the method: as §2
[20] = tested on: Acinetobacter baumannii; experiment: Antimicrobial activity against Acinetobacter baumannii isolate 65 harboring GyrA Ser83-Leu and ParC Ser80-Leu mutation at pH 7.2; format: functional; summary of the method: as §2
[21] = tested on: Acinetobacter baumannii; experiment: Antimicrobial activity against Acinetobacter baumannii isolate 7 at pH 5.8; format: functional
Summary of the method: (§4)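 Agar dilution MIC on Mueller-Hinton agar acidified to pH 5.8 with HCl before the antibiotic-containing plates were poured. Agar pH was checked after solidifying. Plates were made the same day from fresh medium. Both fluoroquinolones were tested simultaneously against A. baumannii isolates with characterized gyrA/parC genes. MICs are in μg/ml.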

[22] = tested on: Acinetobacter baumannii; experiment: Antimicrobial activity against Acinetobacter baumannii isolate 16 at pH 5.8; format: functional
Summary of the method: (§5)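 MIC by agar dilution on Mueller-Hinton agar acidified to pH 5.8 with HCl before antibiotic-containing plates were poured. Agar pH was rechecked once the agar had solidified. Isolates had characterized gyrA/parC genes. Plates for both drugs were made the same day from fresh media, and MICs were read in parallel with the standard-pH set.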

[23] = tested on: Acinetobacter baumannii; experiment: Antimicrobial activity against Acinetobacter baumannii isolate 17 at pH 5.8; format: functional; summary of the method: as §5
[24] = tested on: Acinetobacter baumannii; experiment: Antimicrobial activity against Acinetobacter baumannii isolate 19 harboring GyrA Ser83-Leu mutation at pH 5.8; format: functional; summary of the method: as §5
[25] = tested on: Acinetobacter baumannii; experiment: Antimicrobial activity against Acinetobacter baumannii isolate 24 harboring GyrA Ser83-Leu mutation at pH 5.8; format: functional; summary of the method: as §5
[26] = tested on: Acinetobacter baumannii; experiment: Antimicrobial activity against Acinetobacter baumannii isolate 26 harboring GyrA Ser83-Leu mutation at pH 5.8; format: functional; summary of the method: as §5
[27] = tested on: Acinetobacter baumannii; experiment: Antimicrobial activity against Acinetobacter baumannii isolate 27 harboring GyrA Ser83-Leu mutation at pH 5.8; format: functional; summary of the method: as §5
[28] = tested on: Acinetobacter baumannii; experiment: Antimicrobial activity against Acinetobacter baumannii isolate 31 harboring GyrA Ser83-Leu mutation at pH 5.8; format: functional; summary of the method: as §5
[29] = tested on: Acinetobacter baumannii; experiment: Antimicrobial activity against Acinetobacter baumannii isolate 34 harboring GyrA Ser83-Leu mutation at pH 5.8; format: functional; summary of the method: as §1
[30] = tested on: Acinetobacter baumannii; experiment: Antimicrobial activity against Acinetobacter baumannii isolate 41 harboring GyrA Ser83-Leu mutation at pH 5.8; format: functional; summary of the method: as §1
[31] = tested on: Acinetobacter baumannii; experiment: Antimicrobial activity against Acinetobacter baumannii isolate 49 harboring GyrA Ser83-Leu and ParC Ser80-Leu mutation at pH 5.8; format: functional; summary of the method: as §1
[32] = tested on: Acinetobacter baumannii; experiment: Antimicrobial activity against Acinetobacter baumannii isolate 50 harboring GyrA Ser83-Leu and ParC Ser80-Leu mutation at pH 5.8; format: functional; summary of the method: as §1
[33] = tested on: Acinetobacter baumannii; experiment: Antimicrobial activity against Acinetobacter baumannii isolate 57 harboring GyrA Ser83-Leu and ParC Ser80-Phe mutation at pH 5.8; format: functional; summary of the method: as §4
[34] = tested on: Acinetobacter baumannii; experiment: Antimicrobial activity against Acinetobacter baumannii isolate 58 harboring GyrA Ser83-Leu and ParC Ser80-Leu mutation at pH 5.8; format: functional; summary of the method: as §4
[35] = tested on: Acinetobacter baumannii; experiment: Antimicrobial activity against Acinetobacter baumannii isolate 64 harboring GyrA Ser83-Leu and ParC Ser80-Leu mutation at pH 5.8; format: functional; summary of the method: as §4
[36] = tested on: Acinetobacter baumannii; experiment: Antimicrobial activity against Acinetobacter baumannii isolate 65 harboring GyrA Ser83-Leu and ParC Ser80-Leu mutation at pH 5.8; format: functional; summary of the method: as §4
[37] = tested on: Acinetobacter baumannii; experiment: Antimicrobial activity against adeB overexpressing Acinetobacter baumannii isolate 67 harboring GyrA Ser83-Leu and ParC Ser80-Leu mutation at pH 5.8; format: functional; summary of the method: as §4
[38] = tested on: Acinetobacter baumannii; experiment: Antimicrobial activity against Acinetobacter baumannii isolate 33 harboring GyrA Ser83-Leu mutation at pH 5.8; format: functional; summary of the method: as §1
[39] = tested on: Acinetobacter baumannii; experiment: Antimicrobial activity against Acinetobacter baumannii isolate 60 harboring GyrA Ser83-Leu and ParC Ser80-Leu mutation at pH 5.8

SMILES: O=C(O)c1cn(C2CC2)c2cc(N3CCNCC3)c(F)cc2c1=O [CIPROFLOXACIN]
- MIC [1]: 0.12 µg/mL (≈ 0.362 µM)
- MIC [2]: 0.25 µg/mL (≈ 0.754 µM)
- MIC [3]: 0.5 µg/mL (≈ 1.51 µM)
- MIC [4]: 2 µg/mL (≈ 6.04 µM)
- MIC [5]: 4 µg/mL (≈ 12.1 µM)
- MIC [6]: 4 µg/mL (≈ 12.1 µM)
- MIC [7]: 4 µg/mL (≈ 12.1 µM)
- MIC [8]: 8 µg/mL (≈ 24.1 µM)
- MIC [9]: 8 µg/mL (≈ 24.1 µM)
- MIC [10]: 16 µg/mL (≈ 48.3 µM)
- MIC [11]: 16 µg/mL (≈ 48.3 µM)
- MIC [12]: 128 µg/mL (≈ 386 µM)
- MIC [13]: 128 µg/mL (≈ 386 µM)
- MIC [14]: 128 µg/mL (≈ 386 µM)
- MIC [15]: 128 µg/mL (≈ 386 µM)
- MIC [16]: 128 µg/mL (≈ 386 µM)
- MIC [17]: 128 µg/mL (≈ 386 µM)
- MIC [18]: 128 µg/mL (≈ 386 µM)
- MIC [19]: > 128 µg/mL
- MIC [20]: > 128 µg/mL
- MIC [21]: 2 µg/mL (≈ 6.04 µM)
- MIC [22]: 4 µg/mL (≈ 12.1 µM)
- MIC [23]: 4 µg/mL (≈ 12.1 µM)
- MIC [24]: 4 µg/mL (≈ 12.1 µM)
- MIC [25]: 32 µg/mL (≈ 96.6 µM)
- MIC [26]: 32 µg/mL (≈ 96.6 µM)
- MIC [27]: 32 µg/mL (≈ 96.6 µM)
- MIC [28]: 32 µg/mL (≈ 96.6 µM)
- MIC [29]: 128 µg/mL (≈ 386 µM)
- MIC [30]: > 128 µg/mL
- MIC [31]: > 128 µg/mL
- MIC [32]: > 128 µg/mL
- MIC [33]: > 128 µg/mL
- MIC [34]: > 128 µg/mL
- MIC [35]: > 128 µg/mL
- MIC [36]: > 128 µg/mL
- MIC [37]: > 128 µg/mL
- MIC [38]: 128 µg/mL (≈ 386 µM)
- MIC [39]: > 128 µg/mL
